Results taken from ChEMBL document CHEMBL1147780, “Peptide inhibitors of Dengue virus NS3 protease. Part 1: Warhead” (Bioorg Med Chem Lett, 2006).
Where a SMILES comes first, the peptide text is derived from it. [ ]: non-standard residue; d: D form. The star is where a group is joined. Nle = CCCC[C@H](N)C(=O)O; Bz = O=C(c1ccccc1)*; CF3 = FC(F)(F)*

Target: Genome polyprotein (dengue virus type 2, UniProt P29990)
Assay: Inhibitory activity against CF40.NS3pro from Dengue virus type 2
Outline: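 Enzyme: truncated dengue 2 NS3 protease fused through a flexible linker to a […] NS2B region. Inhibitors tested in 96-well format in 50 mM Tris, pH 8.5, with 1 mM CHAPS. Values reported as Ki.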

Genome polyprotein, sequence (P29990 1346-1475 limits assumed): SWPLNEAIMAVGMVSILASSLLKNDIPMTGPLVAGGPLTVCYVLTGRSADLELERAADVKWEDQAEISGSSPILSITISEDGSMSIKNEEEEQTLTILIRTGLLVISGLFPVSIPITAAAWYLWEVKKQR
Genome polyprotein, sequence (P29990 1476-2093 limits assumed): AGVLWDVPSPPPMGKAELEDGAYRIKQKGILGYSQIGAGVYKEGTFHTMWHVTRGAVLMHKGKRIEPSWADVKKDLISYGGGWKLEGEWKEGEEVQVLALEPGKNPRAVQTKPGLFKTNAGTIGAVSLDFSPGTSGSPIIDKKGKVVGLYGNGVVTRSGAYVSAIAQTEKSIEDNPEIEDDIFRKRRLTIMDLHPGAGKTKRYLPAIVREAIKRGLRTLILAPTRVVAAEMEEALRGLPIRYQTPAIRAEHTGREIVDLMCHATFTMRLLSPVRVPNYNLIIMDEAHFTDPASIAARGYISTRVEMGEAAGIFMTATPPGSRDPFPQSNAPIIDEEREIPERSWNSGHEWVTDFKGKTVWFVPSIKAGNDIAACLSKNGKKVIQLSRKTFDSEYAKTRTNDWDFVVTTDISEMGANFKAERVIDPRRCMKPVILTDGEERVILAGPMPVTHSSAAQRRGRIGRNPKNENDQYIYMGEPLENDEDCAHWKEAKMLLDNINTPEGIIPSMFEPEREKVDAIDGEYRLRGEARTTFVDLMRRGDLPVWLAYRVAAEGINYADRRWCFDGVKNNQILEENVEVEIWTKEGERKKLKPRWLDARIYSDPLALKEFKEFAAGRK

| SMILES | Ki [µM] |
| --- | --- |
| CCCC[C@H](NC(=O)c1ccccc1)C(=O)N[C@@H](CCCCN)C(=O)N[C@@H](CCCN=C(N)N)C(=O)N[C@@H](CCCN=C(N)N)C(=O)C(F)(F)F (Bz-[Nle]KRR-CF3) | 0.85 |
| CCCC[C@H](NC(=O)c1ccccc1)C(=O)N[C@@H](CCCCN)C(=O)N[C@@H](CCCN=C(N)N)C(=O)N[C@@H](CCCN=C(N)N)C(O)C(=O)NCc1ccccc1 (stereo partly specified) | 178 |
| CCCC[C@H](NC(=O)c1ccccc1)C(=O)N[C@@H](CCCCN)C(=O)N[C@@H](CCCN=C(N)N)C(=O)N[C@@H](CCCN=C(N)N)C(=O)NS(=O)(=O)C(F)(F)F | > 500 |
| CCCC[C@H](NC(=O)c1ccccc1)C(=O)N[C@@H](CCCCN)C(=O)N[C@H](C(=O)N[C@H](C=O)CCCN=C(N)N)[C@@H](C)O (Bz-[Nle]KTR-aldehyde) | > 500 |
| CCCC[C@H](NC(=O)c1ccccc1)C(=O)N[C@@H](CCCCN)C(=O)N[C@@H](CCCN=C(N)N)C(=O)N[C@@H](CCCN=C(N)N)B(O)O | 0.043 |
| CCCC[C@H](NC(=O)c1ccccc1)C(=O)N[C@@H](CCCCN)C(=O)N[C@H](C(=O)N[C@@H](CCCN=C(N)N)C(=O)O)[C@@H](C)O (Bz-[Nle]KTR-OH) | > 500 |
| CCCC[C@H](NC(=O)c1ccccc1)C(=O)N[C@@H](CCCCN)C(=O)N[C@@H](CCCN=C(N)N)C(=O)N[C@@H](CCCN=C(N)N)C(=O)O (Bz-[Nle]KRR-OH) | > 500 |
| CCCC[C@H](NC(=O)c1ccccc1)C(=O)N[C@@H](CCCCN)C(=O)N[C@@H](CCCN=C(N)N)C(=O)N[C@@H](CCCN=C(N)N)C(N)=O (Bz-[Nle]KRR-NH2) | 128 |
| CCCC[C@H](NC(=O)c1ccccc1)C(=O)N[C@@H](CCCCN)C(=O)N[C@@H](CCCNC(=N)N)C(=O)N[C@@H](CCCNC(=N)N)C(=O)c1nccs1 | 42.8 |
| CCCC[C@H](NC(=O)c1ccccc1)C(=O)N[C@@H](CCCCN)C(=O)N[C@H](C(=O)N[C@@H](CCCN=C(N)N)C(N)=O)[C@@H](C)O (Bz-[Nle]KTR-NH2) | > 500 |
| CCCC[C@H](NC(=O)c1ccccc1)C(=O)N[C@@H](CCCCN)C(=O)N[C@@H](CCCNC(=N)N)C(=O)N[C@@H](CCCNC(=N)N)C(=O)c1nc2ccccc2o1 | 82.9 |
